In ChEMBL document CHEMBL3612059, “Synthesis of 1,2-benzisoxazole tethered 1,2,3-triazoles that exhibit anticancer activity in acute myeloid leukemia cell lines by inhibiting histone deacetylases, and inducing p21 and tubulin acetylation” (Bioorg Med Chem, 2015):
Activity calls are given as the source filed them. The rule behind the calls is not given here.

Assays:
[1] = test system: MV4-11; test: Induction of apoptosis in human MV4-11 cells assessed as necrotic cells at 2.5 uM after 72 hrs by Annexin V-FITC/propidium iodide staining-based flow cytometric analysis relative to control; type: functional
In short: (§1)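 MV4-11 cells (RPMI, 10 % FBS, 37 °C, 5 % CO2), 100,000 per well, exposed to PTB at 2.5, 5.0 or 10 μM for 72 h. Washed in ice-cold Ca/Mg-free PBS, stained with annexin V-FITC and PI in 1X binding buffer for 15 min in the dark, then read at once by flow cytometry. Necrotic cells are the annexin-negative/PI-positive quadrant.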

[2] = test system: MV4-11; test: Induction of apoptosis in human MV4-11 cells assessed as necrotic cells at 10 uM after 72 hrs by Annexin V-FITC/propidium iodide staining-based flow cytometric analysis relative to control; type: functional; in short: as §1
[3] = test system: MV4-11; test: Induction of apoptosis in human MV4-11 cells assessed as necrotic cells at 5 uM after 72 hrs by Annexin V-FITC/propidium iodide staining-based flow cytometric analysis relative to control; type: functional; in short: as §1
[4] = test system: MOLM-13 (Homo sapiens); test: Induction of apoptosis in human MOLM13 cells assessed as early apoptotic cells at 5 uM after 72 hrs by Annexin V-FITC/propidium iodide staining-based flow cytometric analysis (reference value: 11%)
[5] = test system: MOLM-14; test: Cytotoxicity against human MOLM14 cells assessed as cell viability at 0.25 to 5 uM by MTT assay; type: functional, cell-based
In short: (§2)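 AML cells kept in RPMI with 10 % FBS and 1 % penicillin-streptomycin at 37 °C, 5 % CO₂, mycoplasma-screened. Seeded at 8,000 cells/well across a range of concentrations and read at several times up to 96 h. MTT added to 0.5 mg/ml final for 3 h at 37 °C, formazan dissolved in SDS-HCl, absorbance read at 570 nm. IC50 taken from the dose-response curves.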

[6] = test system: MV4-11; test: Induction of apoptosis in human MV4-11 cells assessed as early apoptotic cells at 5 uM after 72 hrs by Annexin V-FITC/propidium iodide staining-based flow cytometric analysis (reference value: 7%); type: functional
In short: (§3)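 100,000 cells per well treated with 2.5, 5.0 or 10 μM for 72 h. Washed in ice-cold Ca/Mg-free PBS, resuspended in 100 μl binding buffer, stained with 5 μl PI plus 3 μl annexin V-FITC for 15 min in the dark, then read immediately by flow cytometry. Quadrants scored as live, early apoptotic, late apoptotic and necrotic.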

[7] = test system: MOLM-13 (Homo sapiens); test: Induction of apoptosis in human MOLM13 cells assessed as upregulation of cleaved caspase-9 expression after 24 hrs by Western blot analysis
[8] = test system: MV4-11; test: Induction of apoptosis in human MV4-11 cells after 72 hrs by Annexin V-FITC/propidium iodide staining-based flow cytometric analysis; type: functional, cell-based; in short: as §3
[9] = test system: MOLM-13 (Homo sapiens); test: Induction of apoptosis in human MOLM13 cells assessed as upregulation of cleaved PARP expression after 24 hrs by Western blot analysis
[10] = test system: MOLM-14; test: Induction of apoptosis in human MOLM14 cells assessed as early apoptotic cells at 10 uM after 72 hrs by Annexin V-FITC/propidium iodide staining-based flow cytometric analysis (reference value: 7%); type: functional; in short: as §3
[11] = Inhibition of cyclin D protein expression in human MOLM13 cells by Western blot analysis; type: functional, cell-based; conditions: MOLM-13
[12] = test system: MOLM-13 (Homo sapiens); test: Induction of apoptosis in human MOLM13 cells assessed as late apoptotic cells at 5 uM after 72 hrs by Annexin V-FITC/propidium iodide staining-based flow cytometric analysis (reference value: 7%)
[13] = test system: MOLM-13 (Homo sapiens); test: Induction of apoptosis in human MOLM13 cells assessed as late apoptotic cells at 10 uM after 72 hrs by Annexin V-FITC/propidium iodide staining-based flow cytometric analysis (reference value: 7%)
[14] = test system: MOLM-13 (Homo sapiens); test: Cytotoxicity against human MOLM13 cells assessed as cell viability after 24 to 96 hrs by MTT assay
[15] = test system: MOLM-14; test: Induction of apoptosis in human MOLM14 cells assessed as early apoptotic cells at 5 uM after 72 hrs by Annexin V-FITC/propidium iodide staining-based flow cytometric analysis (reference value: 7%); type: functional; in short: as §3
[16] = test system: MV4-11; test: Induction of apoptosis in human MV4-11 cells assessed as late apoptotic cells at 5 uM after 72 hrs by Annexin V-FITC/propidium iodide staining-based flow cytometric analysis (reference value: 2%); type: functional; in short: as §3
[17] = test system: MV4-11; test: Induction of apoptosis in human MV4-11 cells assessed as late apoptotic cells at 10 uM after 72 hrs by Annexin V-FITC/propidium iodide staining-based flow cytometric analysis (reference value: 2%); type: functional; in short: as §3
[18] = test system: MOLM-14; test: Upregulation of p21 protein expression in human MOLM14 cells by Western blot analysis; type: functional, cell-based
[19] = test system: MOLM-14; test: Induction of apoptosis in human MOLM14 cells assessed as early apoptotic cells at 2.5 uM after 72 hrs by Annexin V-FITC/propidium iodide staining-based flow cytometric analysis (reference value: 7%); type: functional; in short: as §3
[20] = test system: MV4-11; test: Cytotoxicity against human MV4-11 cells assessed as cell viability after 72 hrs by MTT assay; type: functional, cell-based; conditions: MV4-11, 72 h
In short: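 MV4-11 cells, 8,000/well, exposed for 72 h to […]. MTT added to 0.5 mg/ml final for 3 h at 37 °C, SDS-HCl solubilization, A570 read. Percent inhibition normalized to diluent controls. Three independent experiments in quadruplicate, mean ± SD.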

[21] = test system: MOLM-14; test: Induction of apoptosis in human MOLM14 cells assessed as necrotic cells at 10 uM after 72 hrs by Annexin V-FITC/propidium iodide staining-based flow cytometric analysis (reference value: 1%); type: functional; in short: as §3
[22] = test system: MOLM-13 (Homo sapiens); test: Cell cycle arrest in human MOLM13 cells assessed as decrease in cells level at G1 phase after 72 hrs by propidium iodide staining-based flow cytometric analysis
[23] = test system: MOLM-14; test: Induction of apoptosis in human MOLM14 cells assessed as necrotic cells at 2.5 uM after 72 hrs by Annexin V-FITC/propidium iodide staining-based flow cytometric analysis (reference value: 1%); type: functional; in short: as §3
[24] = test system: MOLM-13 (Homo sapiens); test: Induction of apoptosis in human MOLM13 cells assessed as necrotic cells at 2.5 uM after 72 hrs by Annexin V-FITC/propidium iodide staining-based flow cytometric analysis (reference value: 3%)
[25] = test system: MV4-11; test: Cell cycle arrest in human MV4-11 cells assessed as accumulation at G2/M phase after 72 hrs by propidium iodide staining-based flow cytometric analysis; type: functional
In short: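 Cells in RPMI with 10 % FBS at 37 °C, 5 % CO₂; treated up to 72 h, washed in cold PBS, fixed in -20 °C-precooled 70 % ethanol at 4 °C. Stained with 50 µg/ml PI, 1 % Triton X-100 and 20 µg/ml RNase A in PBS, 30 min, 37 °C, dark. Cell-cycle phases read by flow cytometry; three independent experiments, mean ± SD.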

[26] = test system: MOLM-14; test: Cytotoxicity against human MOLM14 cells assessed as cell viability after 24 to 96 hrs by MTT assay; type: functional, cell-based; in short: as §2

## c1ccc(Oc2ccc(-c3cn(-c4noc5ccccc45)nn3)cc2)cc1
[1]
  Activity: 2%
[2]
  Activity: 5%
[3]
  Activity: 3%
[4]
  Activity: 19%
[5]
  Activity: Dose-dependent effect
[6]
  Activity: 16%
[7]
  Activity: Dose-dependent effect
[8]
  Activity: Dose-dependent effect
[9]
  Activity: Dose-dependent effect
[10]
  Activity: 24%
[11]
  inhibition: Dose-dependent effect
[12]
  Activity: 26%
[13]
  Activity: 35%
[14]
  Activity: Dose-dependent effect
[15]
  Activity: 17%
[16]
  Activity: 20%
[17]
  Activity: 26%
[18]
  Activity: Active
[19]
  Activity: 12%
[20]
  IC50: 2000 nM
[21]
  Activity: 10%
[22]
  Activity: Active
[23]
  Activity: 2%
[24]
  Activity: 14%
[25]
  Activity: Active
[26]
  Activity: Dose-dependent effect
